Screens from PubChem.
Hits are enriched below; roughly 11% of the tested compounds scored in any of these assays.
Diaph inh CS: inhibits diaphorase or chemically oxidizes, flagging diaphorase assay artifacts | diaphorase resazurin-to-resorufin fluorescence, NADH, 16 min; bacterial (C. kluyveri) enzyme, not human | inhibition, % at 20 µM | hit rate 0.69% among 190,000 | AID 1217;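 active = primary screen inhibition at 20 µM above a set limit, cut at about 50% in these data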;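 also: plate controls were DMSO with full reaction for no effect and wells lacking NADH for full effect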
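Assay system: diaphorase enzyme from Clostridium kluyveri. Quantity: enzyme working solution with 0.14 U/mL diaphorase. Schedule: reaction incubation of 16 min at room temperature. Technique: resorufin fluorescence, excitation 544 nm, emission 590 nm. Controls: No-NADH positive control and DMSO neutral control.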
G6PDH CS: L. mesenteroides G6PDH inhibition counter-screen | inhibition, % at 5 µM | Purified L. mesenteroides G6PDH, diaphorase/resazurin coupled fluorescence, 45 min | hit rate 0.12% among 200,000
Lmaj promast: reduces viability of Leishmania major promastigotes; resazurin fluorescence viability; inhibition, % at 10 µM; hit rate 9% among 200,000;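 also: promastigotes grown with compound for 44 hours at 28 °C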
WT yeast gro inh: growth inhibition of WT yeast, mitochondrial fusion screen; mitochondrial fusion phenotypic screen, WT strain; inhibition, % at 10 µM; hit rate 2.1% among 190,000; in the data active = inhibition above about 58%; tested in S. cerevisiae
Diaphorase act: activates diaphorase or chemically reduces, flagging diaphorase assay artifacts. activation factor at 20 µM. hit rate 0.005% among 190,000. Diaphorase/resazurin coupled assay, resorufin fluorescence, 16 min; hits give high values; 1 = vehicle wells, 0 = NADH-free wells;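 active = diaphorase activity raised at least twofold by the compound at 20 µM; inactive = activation factor below 2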
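System – purified diaphorase enzyme from Clostridium kluyveri · Input – enzyme 0.07 U/mL final · Also added – final NADH 0.114 mM, resazurin 0.1 mM · Measured by – fluorescence of resorufin, 544 nm excitation, 590 nm emission · Timing – 16 min enzyme reaction, ambient temperature · Measure – resorufin increase flagging diaphorase activators or reducers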
An asterisk follows results filed as active; / = not tested or not shown. Rule as the data show it, unless noted: active = inhibition above about 50%; inactive = the rest.

SMILES	Diaph inh CS	G6PDH CS	Lmaj promast	WT yeast gro inh	Diaphorase act
CC(C)C(=O)N1CCN(c2ccc([N+](=O)[O-])c(NC(C)c3ccccc3)c2)CC1 (centres undefined)	24.4	-25.2	17.4	9.1	0.8
O=C1NCCCC1C(=O)Nc1ccccc1C(F)(F)F (centres undefined)	6.2	2.6	-6.4	18.2	0.9
CCS(=O)(=O)N1CCC(C(=O)O)CC1	1.2	8.0	-6.1	9.7	1
CCN(CC)c1ccc(/C=N/NC(=O)c2c(Cl)cnn2C)c(O)c1	9.3	-13.0	98.7*	-7.4	0.9
O=C(/C=C/C=C/c1ccccc1)CC1(O)C(=O)N(CCc2ccccc2)c2ccccc21 (centres undefined)	28.5	1.1	20.0	60.2*	0.7
COc1cc(C2C(C#N)=C(N)N(c3cccnc3)C3=C2C(=O)CCC3)ccc1O (centres undefined)	10.7	12.2	-4.0	-1.6	0.9
COc1ccc(-c2ccc(C(=O)O)o2)c([N+](=O)[O-])c1	68.8*	16.9	-7.5	-6.6	0.3
c1cnc2ccc(C(c3nnnn3C3CCCC3)N3CCN4CCCC4C3)cc2c1 (centres undefined)	9.6	2.2	52.0*	12.1	0.9
Cc1c(C(=O)Oc2ccc(F)cc2)sc2ncn(Cc3cccc(F)c3)c(=O)c12	4.0	1.3	50.9*	1.2	1
CN1CCc2nc(SCC(=O)Nc3ccc(F)cc3)c(C#N)cc2C1	18.3	-33.9	6.4	6.9	0.8
CCCCCCc1cc2cc(S(=O)(=O)c3ccc(Cl)cc3)c(=O)oc2cc1O	-2.4	12.0	-7.0	88.5*	1
C/C(=N/NS(=O)(=O)c1ccc(Cl)cc1)c1cccc(NC(=O)c2ccc(Cl)cc2Cl)c1	6.9	5.9	96.9*	-15.1	0.9
Cc1ccc2cc3cc(C(=O)N(CC(=O)NC4CCCC4)c4cccc(C)c4C)sc3nc2c1	4.9	12.4	51.0*	54.6	1
Cc1cc(OCC(=O)OCC(=O)Nc2cc(C(F)(F)F)ccc2N2CCOCC2)ccc1Cl	23.8	-9.2	-1.1	4.0	0.8
CC1CCN(c2nc(-c3cccnc3)nc3scc(-c4ccccc4)c23)CC1	11.3	-19.9	42.2	59.6*	0.9
CC1=CC(=C(C#N)C#N)c2ccccc2N1C	4.9	5.2	98.9*	-3.9	1
COc1ccccc1N1CCN(C2=Nc3cccc4cccc2c34)CC1	6.5	3.3	77.2*	48.0	0.9
CN1C=CC=C/C1=C1\SC(=S)N(CC(=O)O)C1=O	13.8	9.4	-6.3	-9.3	0.9
COCCCNCCCCOc1ccc(OCc2ccccc2)cc1	7.3	6.0	99.4*	31.0	0.9
CCOc1ccc(NC(C)c2cc(Cl)ccc2O)cc1 (centres undefined)	27.4	-10.8	1.0	6.7	0.7
COc1cccc2sc(NN)nc12	8.7	2.3	60.0*	20.1	0.9
FC(F)(F)c1cccc(NC(=S)NCC(c2cccnc2)N2CCOCC2)c1 (centres undefined)	4.3	-0.7	61.1*	-2.3	1
Cc1nc2cc(-c3ccccc3)nn2c(C)c1CCC(=O)N1CCN(c2ccccc2)CC1	-17.8	12.3	86.7*	21.0	1.2
Cc1ccc(C(=O)NCC(=O)OCC(=O)NC2CCS(=O)(=O)C2)cc1C (centres undefined)	-2.5	2.9	51.7*	-5.1	1
O=S(=O)(NCCSc1ccccc1)c1cccs1	21.4	-9.5	-1.7	1.2	0.8
SMILES	Diaph inh CS	G6PDH CS	Lmaj promast	WT yeast gro inh	Diaphorase act
S=C(Nc1ccccc1)Nc1ccc(OCc2ccc(Cl)cc2Cl)cc1	4.7	-12.0	18.4	6.9	1
COc1cccc2[nH]c3c(N4CCC(C)CC4)ncnc3c12	-2.1	3.9	94.0*	12.8	1
CNC(=O)CSc1nnc(-c2ccccc2)n1C	10.6	12.9	-2.7	3.3	0.9
Cc1ccccc1N1Cc2ccccc2C1	8.3	8.3	-2.4	-23.5	0.9
Fc1ccc(Cn2nnc(-c3ccc(CN4CCOCC4)cc3)n2)cc1	-5.9	7.9	95.1*	22.9	1.1
COc1ccc(N(CC(=O)Nc2ccc(C)cn2)S(=O)(=O)c2c(C)noc2C)cc1	11.5	1.5	16.8	17.6	0.9
Cc1ccc2sc(N(CCCN(C)C)C(=O)c3ccc(Br)s3)nc2c1C	-23.0	-7.8	94.9*	87.2*	1.2
CN1C(=O)c2ccccc2Sc2ccc(NC(=O)N3CCCC3)cc21	0.8	2.2	8.8	78.7*	1
FC(F)C(F)(F)C(F)(F)C(F)(F)c1cc(-c2ccccc2)n[nH]1	19.8	9.6	-4.5	69.7*	0.8
CC(C)COc1ccc(CNC(=S)NCc2ccccc2)cc1	23.4	13.9	0.9	69.3*	0.8
CCOc1ccc2ccccc2c1C(=O)N1CCN(c2ccccc2)CC1	14.6	-16.6	82.8*	9.8	0.9
C=C(C)COc1ccc(-c2[nH]ncc2Oc2ccccc2OCC)c(O)c1	13.0	9.0	38.5	-20.6	0.9
COc1ccc2ncc(S(=O)(=O)c3ccccc3)c(N3CCN(c4ccccc4)CC3)c2c1	24.8	-3.5	99.1*	51.0	0.8
CCN(CC)c1ccc(/C=N/Nc2nc(C)cc(=O)[nH]2)c(O)c1	41.1	23.4	98.6*	2.7	0.6
CCC(C)(C(=O)NC1CCCCC1)N(C(=O)Cc1cccs1)c1ccccc1 (centres undefined)	7.2	-10.2	17.8	2.9	0.9
CCC1C(c2ccccc2)N(C)C(c2ccccc2)CC1(O)c1ccccc1 (centres undefined)	21.4	8.0	53.0*	76.5*	0.8
COc1ccc(S(=O)(=O)N(CCCN2CCOCC2)Cc2cccc3ccccc23)cc1	8.9	3.1	99.0*	25.6	0.9
CCN(CC)S(=O)(=O)c1cccc(NC(=O)c2ccc(-n3nc(C)cc3C)cc2)c1	13.7	-14.4	18.1	7.8	0.9
CC(C)CC(C(=O)NC1CCCC1)N(Cc1ccc2c(c1)OCO2)C(=O)c1snc(C(N)=O)c1N (centres undefined)	13.6	28.0	28.0	-5.9	0.9
COc1ccc(-c2csc(N(C)C(=O)c3cccs3)n2)cc1	11.8	10.0	-10.2	-13.0	0.9
O=C(Cn1cnc2ccccc2c1=O)Nc1nnc(SCc2ccccc2)s1	18.4	11.3	-8.2	-10.1	0.8
O=C(c1ccc(F)cc1)N(NC(=O)C(O)(c1ccccc1)c1ccccc1)c1ccccc1	9.7	13.6	65.9*	-1.0	0.9
O=C(CSc1nc(N2CCCCC2)nc(N2CCCCC2)n1)N1CCc2ccccc21	23.3	5.5	-3.4	24.3	0.8
COc1ccc(CC(=O)Nc2nc3ccccc3s2)cc1S(=O)(=O)N1CCOCC1	20.6	1.3	3.3	-8.0	0.8
COc1cc2c(cc1NC(=O)C(C)OC(=O)/C=C/c1ccc(OC(F)F)cc1)oc1ccccc12 (centres undefined)	11.8	-2.3	80.5*	-6.3	0.9
CN(C)C1C(=O)c2ccccc2C1=O	4.9	6.2	-1.1	-2.9	1
COc1ccc(/C=C/C(=O)NC(C)(C)C)cc1S(=O)(=O)N1CCOCC1	14.5	-3.8	0.0	-18.1	0.9
COc1cc(SC)ccc1C(=O)NCCOc1c(C)cc(C)cc1C	12.4	2.1	3.5	27.1	0.9
CCN1CCCC1CNC(=O)c1cn(CC)c2ccc(S(=O)(=O)N3CCCCCC3)cc2c1=O (centres undefined)	26.0	-13.2	6.0	14.3	0.7
